Test results published in ChEMBL document CHEMBL1130045, “7-Spiroindanyl derivatives of naltrexone and oxymorphone as selective ligands for delta opioid receptors” (J Med Chem, 1997).

Legend:
Cavia porcellus [1] = organism: Cavia porcellus; experiment: Compound was tested for agonistic activity on the electrically stimulated guinea pig ileum (GPI) at 1 uM; format: functional
[2] = biological target: Kappa-type opioid receptor (Cavia porcellus) (UniProt P41144); experiment: Antagonist activity against electrically stimulated guinea pig ileum using ethylketazocine (EK) as kappa opioid receptor agonist; format: functional, tissue-based
Chain of Kappa-type opioid receptor (Cavia porcellus) (P41144 whole entry): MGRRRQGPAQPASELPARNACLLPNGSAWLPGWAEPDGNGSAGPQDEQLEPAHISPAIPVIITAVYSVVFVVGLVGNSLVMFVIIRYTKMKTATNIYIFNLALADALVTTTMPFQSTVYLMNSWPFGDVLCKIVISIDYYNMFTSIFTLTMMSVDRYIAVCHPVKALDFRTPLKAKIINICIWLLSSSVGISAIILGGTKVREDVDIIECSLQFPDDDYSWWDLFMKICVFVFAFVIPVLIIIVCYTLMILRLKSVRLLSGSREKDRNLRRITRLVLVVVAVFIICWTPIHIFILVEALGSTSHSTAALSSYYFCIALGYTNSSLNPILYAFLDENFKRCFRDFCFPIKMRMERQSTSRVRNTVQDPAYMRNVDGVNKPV
In short: (§1)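 Electrically stimulated guinea pig ileum (morphine, μ; ethylketazocine, κ) or mouse vas deferens (DADLE, δ). The test ligand is incubated with the tissue for 15 min, then the agonist curve is run with 100 nM antagonist present. Read-out is the IC50 ratio: agonist IC50 with antagonist divided by the control IC50 in the same preparation. Three or more replicates.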

[3] = biological target: Mu-type opioid receptor (Cavia porcellus) (UniProt P97266); experiment: Antagonist activity against electrically stimulated guinea pig ileum using morphine (M) as mu opioid receptor agonist; format: functional, tissue-based; in short: as §1
Chain of Mu-type opioid receptor (Cavia porcellus) (P97266 whole entry): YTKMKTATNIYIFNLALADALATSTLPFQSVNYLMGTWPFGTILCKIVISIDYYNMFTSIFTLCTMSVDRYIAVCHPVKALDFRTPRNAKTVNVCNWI

Mus musculus [4] = organism: Mus musculus; experiment: Compound was tested for agonistic activity on the electrically stimulated mouse vas deferens (MVD) at 1 uM; format: functional
Mus musculus [5] = organism: Mus musculus; experiment: Compound was tested for the antagonist activity on the electrically stimulated mouse vas deferens using DADLE as delta opioid receptor agonist; format: functional; in short: as §1
[6] = biological target: Opioid receptors; mu & kappa (Homo sapiens) (UniProt P41145+P35372); experiment: Antagonist selectivity ratio measured as delta IC50 to that of mu kappa IC50 values.; format: functional
Chain of Opioid receptors; mu & kappa (Homo sapiens) (P35372 whole entry, looked up): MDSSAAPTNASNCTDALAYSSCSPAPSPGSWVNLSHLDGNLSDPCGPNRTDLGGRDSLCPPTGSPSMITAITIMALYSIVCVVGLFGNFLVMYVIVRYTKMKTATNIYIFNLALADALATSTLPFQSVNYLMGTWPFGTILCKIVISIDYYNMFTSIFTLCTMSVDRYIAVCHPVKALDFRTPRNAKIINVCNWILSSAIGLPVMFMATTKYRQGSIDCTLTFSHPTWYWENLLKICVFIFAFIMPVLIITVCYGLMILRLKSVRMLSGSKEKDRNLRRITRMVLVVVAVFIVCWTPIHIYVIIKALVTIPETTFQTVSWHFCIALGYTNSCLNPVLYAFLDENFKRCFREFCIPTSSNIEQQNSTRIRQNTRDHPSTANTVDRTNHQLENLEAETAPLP
Chain of Opioid receptors; mu & kappa (Homo sapiens) (P41145 whole entry, looked up): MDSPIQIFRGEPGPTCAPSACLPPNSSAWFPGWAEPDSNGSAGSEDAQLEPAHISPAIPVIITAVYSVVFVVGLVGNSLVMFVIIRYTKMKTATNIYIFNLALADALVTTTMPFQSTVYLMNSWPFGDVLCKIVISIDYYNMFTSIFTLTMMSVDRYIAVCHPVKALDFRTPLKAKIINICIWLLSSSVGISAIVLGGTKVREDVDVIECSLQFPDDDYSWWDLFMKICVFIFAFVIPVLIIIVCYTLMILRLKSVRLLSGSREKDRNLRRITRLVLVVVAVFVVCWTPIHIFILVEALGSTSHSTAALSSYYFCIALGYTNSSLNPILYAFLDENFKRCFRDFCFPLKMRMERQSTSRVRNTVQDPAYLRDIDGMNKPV
In short: (§2)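 Derived from the tissue antagonism data. The δ IC50 ratio (DADLE, mouse vas deferens) is divided by the μ (morphine) or κ (ethylketazocine) IC50 ratio from guinea pig ileum, each ratio measured at 100 nM antagonist. An IC50 ratio below unity is set to a minimum of 1 in the calculation.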

[7] = biological target: Opioid receptors; mu & delta (Homo sapiens) (UniProt P41143+P35372); experiment: Antagonist selectivity ratio measured as delta IC50 to that of mu receptor IC50 values.; format: functional; in short: as §2
Chain of Opioid receptors; mu & delta (Homo sapiens) (P35372 whole entry, looked up): as the sequence (P35372 whole entry, looked up) above
Chain of Opioid receptors; mu & delta (Homo sapiens) (P41143 whole entry, looked up): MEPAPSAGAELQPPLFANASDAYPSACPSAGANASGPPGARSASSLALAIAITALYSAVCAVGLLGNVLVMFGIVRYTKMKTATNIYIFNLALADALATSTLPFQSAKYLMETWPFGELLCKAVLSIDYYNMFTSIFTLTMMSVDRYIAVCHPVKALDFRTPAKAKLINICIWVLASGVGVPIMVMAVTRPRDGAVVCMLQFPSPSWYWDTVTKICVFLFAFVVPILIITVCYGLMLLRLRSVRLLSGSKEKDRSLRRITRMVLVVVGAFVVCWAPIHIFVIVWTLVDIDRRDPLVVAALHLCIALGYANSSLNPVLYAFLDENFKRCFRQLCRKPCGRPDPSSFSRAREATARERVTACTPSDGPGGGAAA

Mus musculus [8] = organism: Mus musculus; experiment: Compound was tested for agonistic activity on the electrically stimulated mouse vas deferens (MVD); format: functional, organism-based
[9] = biological target: Delta-type opioid receptor (Homo sapiens, UniProt P41143); experiment: […]; format: functional
Chain of Delta-type opioid receptor (Homo sapiens, UniProt P41143) (P41143 whole entry): as the sequence (P41143 whole entry, looked up) above

[10] = biological target: Kappa-type opioid receptor (Homo sapiens, UniProt P41145); experiment: […]; format: functional
Chain of Kappa-type opioid receptor (Homo sapiens, UniProt P41145) (P41145 whole entry): as the sequence (P41145 whole entry, looked up) above

Mu-type opioid receptor [11] = biological target: Mu-type opioid receptor (Homo sapiens, UniProt P35372); experiment: […]; format: functional
Chain of Mu-type opioid receptor (Homo sapiens, UniProt P35372) (P35372 whole entry): as the sequence (P35372 whole entry, looked up) above

Cavia porcellus [12] = organism: Cavia porcellus; experiment: Compound was tested for agonistic activity on the electrically stimulated guinea pig ileum (GPI); format: functional, organism-based
[13] = biological target: T1, Delta-type opioid receptor (Mus musculus, UniProt P32300); experiment: […]; format: functional
T1 sequence (P32300 whole entry): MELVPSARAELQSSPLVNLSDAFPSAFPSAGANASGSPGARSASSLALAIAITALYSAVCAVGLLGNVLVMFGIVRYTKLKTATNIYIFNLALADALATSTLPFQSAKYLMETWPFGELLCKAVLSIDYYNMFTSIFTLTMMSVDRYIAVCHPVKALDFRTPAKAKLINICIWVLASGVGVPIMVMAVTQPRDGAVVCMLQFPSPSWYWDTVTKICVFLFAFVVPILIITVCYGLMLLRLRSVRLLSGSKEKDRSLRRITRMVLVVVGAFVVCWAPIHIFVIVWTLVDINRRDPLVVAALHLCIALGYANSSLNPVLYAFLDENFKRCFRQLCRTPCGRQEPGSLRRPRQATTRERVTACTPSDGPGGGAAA
In short: (§3)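 Competition binding in ICR mouse brain membranes, using a modified Werling procedure. Radioligands are [3H]naltrindole for δ, [3H]DAMGO for μ and [3H]U69593 for κ. Ki values are derived from the competition curves.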

[14] = biological target: Kappa-type opioid receptor (Mus musculus, UniProt P33534); experiment: […]; format: functional; in short: as §3
Chain of Kappa-type opioid receptor (Mus musculus, UniProt P33534) (P33534 whole entry): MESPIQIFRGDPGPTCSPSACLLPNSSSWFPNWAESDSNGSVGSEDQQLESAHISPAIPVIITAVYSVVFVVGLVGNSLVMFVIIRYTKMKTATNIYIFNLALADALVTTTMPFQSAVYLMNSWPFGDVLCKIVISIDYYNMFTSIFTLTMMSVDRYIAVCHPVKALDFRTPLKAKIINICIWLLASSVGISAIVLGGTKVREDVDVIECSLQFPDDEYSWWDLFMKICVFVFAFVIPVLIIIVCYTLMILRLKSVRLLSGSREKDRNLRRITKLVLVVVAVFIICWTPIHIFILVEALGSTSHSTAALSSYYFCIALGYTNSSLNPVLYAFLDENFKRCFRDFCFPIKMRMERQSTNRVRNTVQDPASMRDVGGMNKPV

Mu-type opioid receptor [15] = biological target: Mu-type opioid receptor (Mus musculus, UniProt P42866); experiment: […]; format: functional; in short: as §3
Chain of Mu-type opioid receptor (Mus musculus, UniProt P42866) (P42866 whole entry): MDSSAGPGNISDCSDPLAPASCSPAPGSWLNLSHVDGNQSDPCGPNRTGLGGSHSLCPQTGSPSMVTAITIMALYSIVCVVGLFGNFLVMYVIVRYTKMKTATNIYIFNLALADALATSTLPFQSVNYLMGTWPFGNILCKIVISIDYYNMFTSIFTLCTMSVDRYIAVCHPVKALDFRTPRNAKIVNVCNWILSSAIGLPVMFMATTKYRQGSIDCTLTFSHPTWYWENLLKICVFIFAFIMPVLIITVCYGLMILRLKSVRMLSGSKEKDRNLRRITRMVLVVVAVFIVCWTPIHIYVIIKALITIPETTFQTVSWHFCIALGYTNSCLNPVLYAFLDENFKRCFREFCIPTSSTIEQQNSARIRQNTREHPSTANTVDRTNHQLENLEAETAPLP

[16] = biological target: Delta-type opioid receptor (Mus musculus) (UniProt P32300); experiment: Compound was tested for its ability to antagonize the antinociceptive effect of DSLET (delta-2 opioid receptor agonist) in mice; format: functional
Chain of Delta-type opioid receptor (Mus musculus) (P32300 whole entry): as the sequence (P32300 whole entry) above
In short: (§4)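 Tail-flick antinociception in ICR mice. Antagonist is given icv at 5 or 10 nmol, timed so its 20 min peak effect falls at the centre of the observation period. Agonists are DPDPE and DSLET icv, and morphine sc. Read-out is the agonist ED50 with antagonist divided by the control ED50, with 95% confidence limits.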

[17] = biological target: Kappa-type opioid receptor (Mus musculus) (UniProt P33534); experiment: Compound was tested for its ability to antagonize the antinociceptive effect of U-69,594 (kappa opioid receptor agonist) in mice; format: functional
Chain of Kappa-type opioid receptor (Mus musculus) (P33534 whole entry): as the sequence (P33534 whole entry) above

[18] = biological target: Mu-type opioid receptor (Mus musculus) (UniProt P42866); experiment: Compound was tested for its ability to antagonize the antinociceptive effect of morphine (mu opioid receptor agonist) in mice; format: functional; in short: as §4
Chain of Mu-type opioid receptor (Mus musculus) (P42866 whole entry): as the sequence (P42866 whole entry) above

[19] = biological target: Delta-type opioid receptor (Mus musculus) (UniProt P32300); experiment: Compound was tested for its ability to antagonize the antinociceptive effect of DPDPE (delta-1 opioid receptor agonist) in mice; format: functional; in short: as §4
[20] = biological target: T1, Delta-type opioid receptor; experiment: The compound tested for […] against [3H]- NT1 (Opioid receptor delta 1) opioid receptor; in short: as §3

Row | Structure (SMILES) | Max response (Cavia porcellus [1]) | IC50 ratio [2] | IC50 ratio [3] | Max response (Mus musculus [4]) | IC50 ratio (Mus musculus [5]) | IC50 ratio [6] | IC50 ratio [7] | IC50 (Mus musculus [8]) | Ki [9] | Ki [10] | Ki (Mu-type opioid receptor [11]) | IC50 (Cavia porcellus [12]) | Ki [13] | Ki [14] | Ki (Mu-type opioid receptor [15]) | ED50 ratio [16] | ED50 ratio [17] | ED50 ratio [18] | ED50 ratio [19] | Ki [20]
1 | COc1ccc2c(c1)CC1(C2)C[C@@]2(O)C3Cc4ccc(O)c5c4C2(CCN3CC2CC2)C(O5)C1=O (stereo not given in full) | -52% | 2.8 | 6.9 | 0.6% | 11.8 | 4.2 | 1.7 |  |  |  |  |  |  |  |  |  |  |  |  | 
2 | CN1CC[C@]23c4c5ccc(O)c4O[C@H]2C(=O)C2(Cc4ccccc4C2)C[C@@]3(O)[C@H]1C5 [SPIROINDANYLOXYMORPHONE] | 55% | 0.99 | 1.2 |  |  |  |  | 23 nM | 2.75 nM | > 3000 nM | 14.3 nM |  |  |  |  |  |  |  |  | 
3 | O=C1C2Oc3c(O)ccc4c3C23CCN(CC2CC2)C(C4)[C@]3(O)CC12Cc1ccc3ccccc3c1C2 (stereo not given in full) | 13.9% | 1.7 | 1 | 14% | 25 | 14.7 | 25 |  |  |  |  |  |  |  |  |  |  |  |  | 
4 | COc1cccc2c1CC1(C2)C[C@@]2(O)C3Cc4ccc(O)c5c4C2(CCN3C)C(O5)C1=O (stereo not given in full) |  |  |  |  |  |  |  | 27 nM |  |  |  | 148 nM | 5.49 nM | > 3000 nM | 9.24 nM |  |  |  |  | 
5 | CN1CCC23c4c5ccc(O)c4OC2C(=O)C2(Cc4cc6ccccc6cc4C2)C[C@@]3(O)C1C5 (stereo not given in full) | 13.4% | 1.2 | 0.58 | 57% | 1.1 | 1 | 1 |  |  |  |  |  |  | > 3000 nM | 125 nM | 0.9 | 3 | 2 | 1.5 | 31.6 nM
6 | O=C1[C@@H]2Oc3c(O)ccc4c3[C@@]23CCN(CC2CC2)[C@H](C4)[C@]3(O)CC12Cc1ccccc1C2 | 16% |  |  | -8% | 130 |  |  |  | 0.25 nM | > 3000 nM | 1.53 nM |  |  |  |  |  |  |  |  | 
7 | O=C1C2Oc3c(O)ccc4c3C23CCN(CC2CC2)C(C4)[C@]3(O)CC12Cc1cccc3cccc(c13)C2 (stereo not given in full) | 11.2% | 0.78 | 0.93 | 17.6% | 12.6 | 12.6 | 12.6 |  |  |  |  |  |  |  |  |  |  |  |  | 
8 | O=C1/C(=C/c2ccccc2)C[C@@]2(O)[C@H]3Cc4ccc(O)c5c4[C@@]2(CCN3CC2CC2)[C@H]1O5 |  |  |  |  |  |  |  |  |  |  |  |  |  |  |  | 0.91 | 1.2 | 0.8 | 7.2 | 
9 | O=C1C2Oc3c(O)ccc4c3C23CCN(CC2CC2)C(C4)[C@]3(O)CC12Cc1cc3ccccc3cc1C2 (stereo not given in full) | 52% | 0.24 | 3.4 | 4.9% | 48 | 48 | 14.1 |  |  |  |  |  | Non-competitive inhibition | 1030 nM | 7.81 nM | 1.5 | 0.8 | 0.8 | 4.4 | 
10 | COc1cccc2c1CC1(C2)C[C@@]2(O)C3Cc4ccc(O)c5c4C2(CCN3CC2CC2)C(O5)C1=O (stereo not given in full) | -4.5% | 2.4 | 6.2 | -18% | 85 | 35 | 13.7 |  |  |  |  |  | 0.028 nM | > 3000 nM | 0.44 nM | 4.3 | 3.4 | 2.5 | 5.6 | 
